# Results from ChEMBL document CHEMBL1133696, “Development of a lead inhibitor for the A16V+S108T mutant of dihydrofolate reductase from the cycloguanil-resistant strain (T9/94) of Plasmodium falciparum” (J Med Chem, 2000).
# Biological target: Bifunctional dihydrofolate reductase-thymidylate synthase (Plasmodium falciparum K1, UniProt P13922, A16V/S108T)
# Assay: Inhibition constant (Ki mut) against A16V+S108T Mutant DHFRs of Plasmodium falciparum
# Chain of Bifunctional dihydrofolate reductase-thymidylate synthase (P13922 whole entry, looked up, stated change not applied): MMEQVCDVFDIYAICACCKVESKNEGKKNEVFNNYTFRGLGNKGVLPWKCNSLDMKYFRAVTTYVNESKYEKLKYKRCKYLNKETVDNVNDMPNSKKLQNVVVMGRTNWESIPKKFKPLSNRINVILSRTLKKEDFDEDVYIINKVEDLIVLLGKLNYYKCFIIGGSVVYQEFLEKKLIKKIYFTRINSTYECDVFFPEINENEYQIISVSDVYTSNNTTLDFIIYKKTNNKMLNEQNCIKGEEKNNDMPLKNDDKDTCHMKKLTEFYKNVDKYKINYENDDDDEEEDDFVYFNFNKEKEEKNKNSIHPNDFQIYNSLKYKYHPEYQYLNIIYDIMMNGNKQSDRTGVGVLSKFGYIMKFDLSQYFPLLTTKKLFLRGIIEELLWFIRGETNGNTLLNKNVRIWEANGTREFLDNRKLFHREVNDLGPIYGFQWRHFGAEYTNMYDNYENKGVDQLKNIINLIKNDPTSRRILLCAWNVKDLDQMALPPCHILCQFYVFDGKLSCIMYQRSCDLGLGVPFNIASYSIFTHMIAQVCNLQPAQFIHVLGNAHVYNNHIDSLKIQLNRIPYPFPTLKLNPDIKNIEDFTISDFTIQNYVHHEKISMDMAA
row,Compound,Ki [nM]
1,CCCC1N=C(N)N=C(N)N1c1ccc(C)cc1 (stereo not drawn),188
2,CC1N=C(N)N=C(N)N1c1ccc(Cl)c(Cl)c1 (stereo not drawn),17.8
3,NC1=NCN(c2ccccc2)C(N)=N1,585
4,CC1(C)N=C(N)N=C(N)N1c1ccc(Br)cc1,1950
5,CC1(C)N=C(N)N=C(N)N1c1ccccc1,1380
6,CCC1N=C(N)N=C(N)N1c1ccc(Br)cc1 (stereo not drawn),202
7,CC1N=C(N)N=C(N)N1c1ccc(Cl)cc1 (stereo not drawn),127
8,Cc1ccc(N2C(N)=NC(N)=NC2C)cc1 (stereo not drawn),185
9,CC1(C)N=C(N)N=C(N)N1c1ccc(F)cc1,1630
10,CC(C)(C)C1N=C(N)N=C(N)N1c1ccc(Cl)cc1 (stereo not drawn),82700
11,CC1(C)N=C(N)N=C(N)N1c1ccc(Cl)cc1 [CYCLOGUANIL],1310
12,Cc1ccc(N2C(N)=NC(N)=NC2C(C)C)cc1 (stereo not drawn),1460

# Biological target: Bifunctional dihydrofolate reductase-thymidylate synthase (Plasmodium falciparum K1) (UniProt P13922)
# Assay: Evaluated for activity of compound relative to Cycloguanil
# Chain of Bifunctional dihydrofolate reductase-thymidylate synthase (Plasmodium falciparum K1) (P13922 whole entry, looked up): as the sequence (P13922 whole entry, looked up, stated change not applied) above
row,Compound,Relative activity
1,CCCC1N=C(N)N=C(N)N1c1ccc(C)cc1 (stereo not drawn),0.14
2,CC1N=C(N)N=C(N)N1c1ccc(Cl)c(Cl)c1 (stereo not drawn),0.014
3,NC1=NCN(c2ccccc2)C(N)=N1,0.4
4,CC1(C)N=C(N)N=C(N)N1c1ccc(Br)cc1,1.5
5,CC1(C)N=C(N)N=C(N)N1c1ccccc1,1.05
6,CCC1N=C(N)N=C(N)N1c1ccc(Br)cc1 (stereo not drawn),0.15
7,CC1N=C(N)N=C(N)N1c1ccc(Cl)cc1 (stereo not drawn),0.09
8,Cc1ccc(N2C(N)=NC(N)=NC2C)cc1 (stereo not drawn),0.14
9,CC1(C)N=C(N)N=C(N)N1c1ccc(F)cc1,1.2
10,CC(C)(C)C1N=C(N)N=C(N)N1c1ccc(Cl)cc1 (stereo not drawn),63
11,CC1(C)N=C(N)N=C(N)N1c1ccc(Cl)cc1 [CYCLOGUANIL],1
12,Cc1ccc(N2C(N)=NC(N)=NC2C(C)C)cc1 (stereo not drawn),1.11

# System: Plasmodium falciparum
# Assay: (§1) Growth inhibition (IC50) against Plasmodium falciparum wild-type TM4/8.2
# Format: functional, organism-based
# How it was run: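 TM4/8.2 clone (wild-type DHFR) grown in human erythrocytes, RPMI 1640 with 25 mM HEPES pH 7.4, 0.2% NaHCO3, gentamicin, 10% human serum, 37 °C, 3% CO2. Drug from DMSO (final 0.1%), 1.5% cell suspension at 1-2% parasitemia; [3H]-hypoxanthine added after 24 h, a further 18-24 h incubation. IC50 from sigmoidal incorporation-versus-concentration curve.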
row,Compound,IC50 [nM]
1,NC1=NC(c2ccccc2)N(c2ccc(Cl)c(Cl)c2)C(N)=N1 (stereo not drawn),40
2,CCCC1N=C(N)N=C(N)N1c1ccc(C)cc1 (stereo not drawn),167
3,CC1N=C(N)N=C(N)N1c1ccc(Cl)c(Cl)c1 (stereo not drawn),35
4,NC1=NCN(c2ccccc2)C(N)=N1,11600
5,CC1(C)N=C(N)N=C(N)N1c1ccc(Br)cc1,31
6,CC1(C)N=C(N)N=C(N)N1c1ccccc1,546
7,CCC1N=C(N)N=C(N)N1c1ccc(Br)cc1 (stereo not drawn),132
8,CC1N=C(N)N=C(N)N1c1ccc(Cl)cc1 (stereo not drawn),348
9,Cc1ccc(N2C(N)=NC(N)=NC2C)cc1 (stereo not drawn),462
10,CC1(C)N=C(N)N=C(N)N1c1ccc(F)cc1,294
11,Cc1ccc(N2C(N)=NC(N)=NC2(C)C)cc1,65
12,CC(C)(C)C1N=C(N)N=C(N)N1c1ccc(Cl)cc1 (stereo not drawn),2910
13,Cc1ccc(N2C(N)=NC(N)=NC2C(C)C)cc1 (stereo not drawn),8220
14,CC1(C)N=C(N)N=C(N)N1c1cccc(Cl)c1,60

# System: Plasmodium falciparum
# Assay: as §1
# Format: functional, organism-based
# How it was run: (§2)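 Parasites kept in human erythrocytes in RPMI 1640 with 25 mM HEPES pH 7.4, 0.2% NaHCO3, gentamicin and 10% human serum, at 37 °C under 3% CO2. Clones used were TM4/8.2 (wild-type DHFR) and T9/94 RC17 (A16V+S108T). Drug dilutions were made from DMSO stocks, final DMSO 0.1%, and added to a 1.5% cell suspension at 1-2% parasitemia. After 24 h, 0.25 µCi [3H]-hypoxanthine was added for a further 18-24 h, then scintillation counting. IC50 taken from a sigmoidal curve.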
row,Compound,IC50 [nM]
1,CC1(C)N=C(N)N=C(N)N1c1ccc(Cl)cc1 [CYCLOGUANIL],40

# System: Plasmodium falciparum
# Assay: Inhibition of Plasmodium falciparum T9/94 mutant
# Format: functional, organism-based
# How it was run: as §2
row,Compound,IC50 [nM]
1,NC1=NC(c2ccccc2)N(c2ccc(Cl)c(Cl)c2)C(N)=N1 (stereo not drawn),29
2,CCCC1N=C(N)N=C(N)N1c1ccc(C)cc1 (stereo not drawn),152
3,CC1N=C(N)N=C(N)N1c1ccc(Cl)c(Cl)c1 (stereo not drawn),19
4,NC1=NCN(c2ccccc2)C(N)=N1,356
5,CC1(C)N=C(N)N=C(N)N1c1ccc(Br)cc1,2760
6,CC1(C)N=C(N)N=C(N)N1c1ccccc1,445
7,CCC1N=C(N)N=C(N)N1c1ccc(Br)cc1 (stereo not drawn),220
8,CC1N=C(N)N=C(N)N1c1ccc(Cl)cc1 (stereo not drawn),347
9,Cc1ccc(N2C(N)=NC(N)=NC2C)cc1 (stereo not drawn),464
10,CC1(C)N=C(N)N=C(N)N1c1ccc(F)cc1,1000
11,Cc1ccc(N2C(N)=NC(N)=NC2(C)C)cc1,3620
12,CC1N=C(N)N=C(N)N1c1cccc(Cl)c1 (stereo not drawn),28
13,CC(C)(C)C1N=C(N)N=C(N)N1c1ccc(Cl)cc1 (stereo not drawn),2820
14,CC1(C)N=C(N)N=C(N)N1c1ccc(Cl)cc1 [CYCLOGUANIL],2430
15,Cc1ccc(N2C(N)=NC(N)=NC2C(C)C)cc1 (stereo not drawn),3450
16,CC1(C)N=C(N)N=C(N)N1c1cccc(Cl)c1,298

# Biological target: Bifunctional dihydrofolate reductase-thymidylate synthase (Plasmodium falciparum K1) (UniProt P13922)
# Assay: Evaluated for activity of relative to Cycloguanil
row,Compound,Relative activity
1,CCCC1N=C(N)N=C(N)N1c1ccc(C)cc1 (stereo not drawn),9.1
2,CC1N=C(N)N=C(N)N1c1ccc(Cl)c(Cl)c1 (stereo not drawn),0.9
3,NC1=NCN(c2ccccc2)C(N)=N1,220
4,CC1(C)N=C(N)N=C(N)N1c1ccc(Br)cc1,0.7
5,CC1(C)N=C(N)N=C(N)N1c1ccccc1,13
6,CCC1N=C(N)N=C(N)N1c1ccc(Br)cc1 (stereo not drawn),1.8
7,CC1N=C(N)N=C(N)N1c1ccc(Cl)cc1 (stereo not drawn),2.7
8,Cc1ccc(N2C(N)=NC(N)=NC2C)cc1 (stereo not drawn),15
9,CC1(C)N=C(N)N=C(N)N1c1ccc(F)cc1,3
10,CC1(C)N=C(N)N=C(N)N1c1ccc(Cl)cc1 [CYCLOGUANIL],1
11,Cc1ccc(N2C(N)=NC(N)=NC2C(C)C)cc1 (stereo not drawn),111

# Biological target: Bifunctional dihydrofolate reductase-thymidylate synthase (Plasmodium falciparum K1) (UniProt P13922)
# Assay: Selectivity ratio of growth inhibition against Plasmodium falciparum TM4/8.2(wild-type) and T9/94(mutant)
# Format: functional
row,Compound,IC50 ratio
1,CCCC1N=C(N)N=C(N)N1c1ccc(C)cc1 (stereo not drawn),0.91
2,CC1N=C(N)N=C(N)N1c1ccc(Cl)c(Cl)c1 (stereo not drawn),0.54
3,NC1=NCN(c2ccccc2)C(N)=N1,0.03
4,CC1(C)N=C(N)N=C(N)N1c1ccc(Br)cc1,89
5,CC1(C)N=C(N)N=C(N)N1c1ccccc1,0.82
6,CCC1N=C(N)N=C(N)N1c1ccc(Br)cc1 (stereo not drawn),3.24
7,CC1N=C(N)N=C(N)N1c1ccc(Cl)cc1 (stereo not drawn),1
8,Cc1ccc(N2C(N)=NC(N)=NC2C)cc1 (stereo not drawn),1
9,CC1(C)N=C(N)N=C(N)N1c1ccc(F)cc1,3.4
10,CC1(C)N=C(N)N=C(N)N1c1ccc(Cl)cc1 [CYCLOGUANIL],60.8
11,Cc1ccc(N2C(N)=NC(N)=NC2C(C)C)cc1 (stereo not drawn),0.42

# Biological target: Bifunctional dihydrofolate reductase-thymidylate synthase (Plasmodium falciparum K1) (UniProt P13922)
# Assay: Ratio of inhibitory constant of mutant by wild-type DHFRs of Plasmodium falciparum
row,Compound,Ratio
1,CCCC1N=C(N)N=C(N)N1c1ccc(C)cc1 (stereo not drawn),14
2,CC1N=C(N)N=C(N)N1c1ccc(Cl)c(Cl)c1 (stereo not drawn),12.7
3,NC1=NCN(c2ccccc2)C(N)=N1,1.8
4,CC1(C)N=C(N)N=C(N)N1c1ccc(Br)cc1,1770
5,CC1(C)N=C(N)N=C(N)N1c1ccccc1,69
6,CCC1N=C(N)N=C(N)N1c1ccc(Br)cc1 (stereo not drawn),37
7,CC1N=C(N)N=C(N)N1c1ccc(Cl)cc1 (stereo not drawn),31
8,Cc1ccc(N2C(N)=NC(N)=NC2C)cc1 (stereo not drawn),7.9
9,CC1(C)N=C(N)N=C(N)N1c1ccc(F)cc1,355
10,CC1(C)N=C(N)N=C(N)N1c1ccc(Cl)cc1 [CYCLOGUANIL],876
11,Cc1ccc(N2C(N)=NC(N)=NC2C(C)C)cc1 (stereo not drawn),8.7
